Bridge positions count the residues as written; N and C are the ends. Square brackets hold non-standard residues; d marks the D form. Peptide text beside a SMILES is read from it. * marks the point of attachment. Ala(4-thiazolyl) = N[C@@H](Cc1cscn1)C(=O)O; Ala(2-furyl) = N[C@@H](Cc1ccco1)C(=O)O; Orn(iPr) = CC(C)NCCC[C@H](N)C(=O)O; Orn(Pr) = CCCNCCC[C@H](N)C(=O)O; 2Thi = N[C@@H](Cc1cccs1)C(=O)O; 3Thi = N[C@@H](Cc1ccsc1)C(=O)O; NHCH(CH2OH)2 = OCC(CO)N*; Orn = NCCC[C@H](N)C(=O)O; Dab = NCC[C@H](N)C(=O)O; Ac4c = NC1(C(=O)O)CCC1; NHiBu = CC(C)CN*
Columns and labels:
[1] = biological target: T1, Oxytocin receptor (Homo sapiens, UniProt P30559); assay: Agonist activity at human OT receptor expressed in CHO-K1 cells by luciferase reporter gene assay; format: functional, cell-based
T1 sequence (P30559 whole entry): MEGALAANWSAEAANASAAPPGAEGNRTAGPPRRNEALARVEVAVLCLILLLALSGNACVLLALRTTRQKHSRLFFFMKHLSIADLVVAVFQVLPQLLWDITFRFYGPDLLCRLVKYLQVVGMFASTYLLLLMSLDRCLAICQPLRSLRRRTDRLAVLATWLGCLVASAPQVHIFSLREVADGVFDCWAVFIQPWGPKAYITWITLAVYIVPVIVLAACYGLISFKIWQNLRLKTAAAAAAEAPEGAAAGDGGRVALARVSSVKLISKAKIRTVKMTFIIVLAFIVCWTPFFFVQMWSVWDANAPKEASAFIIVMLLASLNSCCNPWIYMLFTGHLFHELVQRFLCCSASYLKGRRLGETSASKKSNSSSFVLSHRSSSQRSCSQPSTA

[2] = biological target: T2, Vasopressin V1a receptor (Homo sapiens, UniProt P37288); assay: Agonist activity at recombinant human vasopressin V1a receptor expressed in HEK293 cells by luciferase reporter gene assay; format: functional, cell-based; details: read-out: EC50
Target sequence in this assay (P37288 whole entry): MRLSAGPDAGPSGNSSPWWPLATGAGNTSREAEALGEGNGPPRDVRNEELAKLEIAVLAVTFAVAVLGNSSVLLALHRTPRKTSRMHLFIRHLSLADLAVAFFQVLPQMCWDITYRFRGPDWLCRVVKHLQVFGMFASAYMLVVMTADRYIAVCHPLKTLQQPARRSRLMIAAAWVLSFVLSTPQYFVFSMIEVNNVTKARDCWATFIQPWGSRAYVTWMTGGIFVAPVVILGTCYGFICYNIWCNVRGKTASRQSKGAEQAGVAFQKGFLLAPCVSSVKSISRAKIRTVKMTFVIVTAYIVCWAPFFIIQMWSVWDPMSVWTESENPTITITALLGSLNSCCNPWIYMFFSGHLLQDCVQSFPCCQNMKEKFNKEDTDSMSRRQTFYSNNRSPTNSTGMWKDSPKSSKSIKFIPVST

[3] = organism: Homo sapiens; assay: Selectivity ratio of EC50 for human oxytocin receptor to EC50 for human vasopressin V1a receptor
[4] = biological target: T3, Vasopressin V1b receptor (Homo sapiens, UniProt P47901); assay: Agonist activity at recombinant human vasopressin V1b receptor expressed in Flp-In-293 cells by luciferase reporter gene assay; format: functional, cell-based
T3 sequence (P47901 whole entry): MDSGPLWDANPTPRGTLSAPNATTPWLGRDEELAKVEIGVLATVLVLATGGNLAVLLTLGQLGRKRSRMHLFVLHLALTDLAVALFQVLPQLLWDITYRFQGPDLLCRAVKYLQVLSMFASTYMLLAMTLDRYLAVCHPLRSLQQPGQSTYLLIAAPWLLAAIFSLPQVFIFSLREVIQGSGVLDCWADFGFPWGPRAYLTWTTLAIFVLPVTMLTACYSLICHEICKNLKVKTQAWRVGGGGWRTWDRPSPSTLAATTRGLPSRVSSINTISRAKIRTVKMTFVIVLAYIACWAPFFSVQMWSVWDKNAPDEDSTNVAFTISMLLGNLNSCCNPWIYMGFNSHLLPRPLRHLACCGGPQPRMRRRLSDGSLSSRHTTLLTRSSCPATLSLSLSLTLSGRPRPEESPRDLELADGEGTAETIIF
In short: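 Reporter gene assays in HEK293 cells transiently cotransfected with V1a (human or rat) or human V2 receptor vector plus NFAT-luciferase (V1a) or CRE-luciferase (V2) reporter; V1b in Flp-In-293 stably expressing receptor, OT in CHO-K1 stably expressing receptor, both transiently transfected with NFAT-luciferase. Two days post-transfection, peptides added for 5 h at 37 °C, lysis with luciferin, luminescence read.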

[5] = biological target: T4, Vasopressin V2 receptor (Homo sapiens, UniProt P30518); assay: Partial agonist activity at recombinant human vasopressin V2 receptor expressed in HEK293 cells by luciferase reporter gene assay; format: functional, cell-based
T4 sequence (P30518 whole entry): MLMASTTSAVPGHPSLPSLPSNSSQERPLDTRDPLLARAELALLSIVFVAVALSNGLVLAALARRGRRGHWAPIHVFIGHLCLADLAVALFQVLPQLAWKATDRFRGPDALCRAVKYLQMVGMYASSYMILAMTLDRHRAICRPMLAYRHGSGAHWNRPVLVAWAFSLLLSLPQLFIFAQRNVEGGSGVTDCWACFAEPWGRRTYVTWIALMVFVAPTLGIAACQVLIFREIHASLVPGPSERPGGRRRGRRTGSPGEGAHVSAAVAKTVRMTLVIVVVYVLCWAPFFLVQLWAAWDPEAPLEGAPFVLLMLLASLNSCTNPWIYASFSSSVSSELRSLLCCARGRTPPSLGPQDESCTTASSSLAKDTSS
In short: (§1)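 Same luciferase reporter systems (OT in stable CHO-K1, V1b in stable Flp-In-293, each with transient NFAT-luciferase; V1a in HEK293 with NFAT-luciferase, V2 in HEK293 with CRE-luciferase). Peptides added for 5 h at 37 °C two days post-transfection, luminescence read. Partial agonism means efficacy <70%.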

[6] = biological target: T5, Oxytocin receptor (Homo sapiens) (UniProt P30559); assay: Partial agonist activity at human OT receptor expressed in CHO-K1 cells by luciferase reporter gene assay; format: functional, cell-based; in short: as §1
T5 sequence (whole entry): T1 sequence (P30559 whole entry)

[7] = organism: Homo sapiens; assay: Selectivity ratio of EC50 for human vasopressin V1b receptor to EC50 for human vasopressin V1a receptor
[8] = biological target: T4, Vasopressin V2 receptor; assay: Agonist activity at recombinant human vasopressin V2 receptor expressed in HEK293 cells by luciferase reporter gene assay; format: functional, cell-based
[9] = biological target: Vasopressin V1a/V2 (Homo sapiens) (UniProt P30518+P37288); assay: Selectivity ratio of EC50 for human vasopressin V2 receptor to EC50 for human vasopressin V1a receptor
Chain of Vasopressin V1a/V2 (Homo sapiens) (P30518 whole entry, looked up): as the sequence (P30518 whole entry) above
Chain of Vasopressin V1a/V2 (Homo sapiens) (P37288 whole entry, looked up): as the sequence (P37288 whole entry) above

[10] = biological target: T6, Vasopressin V1b receptor (Homo sapiens) (UniProt P47901); assay: Partial agonist activity at recombinant human vasopressin V1b receptor expressed in Flp-In-293 cells by luciferase reporter gene assay; format: functional, cell-based; in short: as §1
T6 sequence (whole entry): T3 sequence (P47901 whole entry)

[11] = biological target: T2, Vasopressin V1a receptor; assay: Partial agonist activity at recombinant human vasopressin V1a receptor expressed in HEK293 cells by luciferase reporter gene assay; format: functional, cell-based; in short: as §1
Target sequence in this assay (P37288 whole entry, looked up): as the sequence (P37288 whole entry) above

Row | SMILES | EC50 ([1]; read-out: EC50) | EC50 [2] | Ratio EC50 [3] | EC50 ([4]; read-out: EC50) | Efficacy [5] | Efficacy [6] | Ratio EC50 [7] | EC50 ([8]; read-out: EC50) | Ratio EC50 [9] | EC50 ([1]; cho-k1, read-out: EC50) | EC50 ([1]; read-out: pEC50 (converted)) | Efficacy [10] | EC50 ([8]; hek293, read-out: EC50) | EC50 ([8]; read-out: pEC50 (converted)) | Efficacy [11] | EC50 ([4]; flp-in-293, read-out: EC50) | EC50 ([4]; read-out: pEC50 (converted))
1 | CC[C@H](C)[C@@H]1NC(=O)[C@H](Cc2ccccc2)NC(=O)[C@@H](N)CSSC[C@@H](C(=O)N2CCC[C@H]2C(=O)N[C@@H](CCCNC(C)C)C(=O)NCC(N)=O)NC(=O)[C@H](CC(N)=O)NC(=O)[C@H](CC(N)=O)NC1=O (H-CFINNCP[Orn(iPr)]G-NH2; disulfide 1-6) | 110 nM | 1.4 nM | 78 | 250 nM | < 70% | < 70% | 170 | 3700 nM | 2600 | – | – | – | – | – | – | – | –
2 | CCCNCCC[C@H](NC(=O)[C@@H]1CCCN1C(=O)[C@@H]1CSSC[C@H](N)C(=O)N[C@@H](Cc2ccccc2)C(=O)N[C@@H]([C@@H](C)CC)C(=O)N[C@@H](CC(N)=O)C(=O)N[C@@H](CC(N)=O)C(=O)N1)C(=O)NCC(N)=O (H-CFINNCP[Orn(Pr)]G-NH2; disulfide 1-6) | – | 1.5 nM | > 6600 | 31 nM | – | – | 20 | – | > 6600 | > 10000 nM | > 10000 nM | < 70% | > 10000 nM | > 10000 nM | – | – | –
3 | CC[C@H](C)[C@@H]1NC(=O)[C@H](Cc2cscn2)NC(=O)[C@@H](N)CSSC[C@@H](C(=O)N2CCC[C@H]2C(=O)N[C@@H](CCN)C(=O)NCC(N)=O)NC(=O)[C@H](CC(N)=O)NC(=O)[C@H](CCC(N)=O)NC1=O (H-C[Ala(4-thiazolyl)]IQNCP[Dab]G-NH2; disulfide 1-6) | 1200 nM | 19 nM | 63 | 430 nM | < 70% | < 70% | 22 | 2500 nM | 130 | – | – | – | – | – | – | – | –
4 | CC[C@H](C)[C@@H]1NC(=O)[C@H](Cc2ccsc2)NC(=O)[C@@H](N)CSSC[C@@H](C(=O)N2CCC[C@H]2C(=O)N[C@@H](CCN)C(=O)NCC(N)=O)NC(=O)[C@H](CC(N)=O)NC(=O)[C@H](CCC(N)=O)NC1=O (H-C[3Thi]IQNCP[Dab]G-NH2; disulfide 1-6) | 30 nM | 0.61 nM | 49 | 50 nM | – | < 70% | 81 | 200 nM | 320 | – | – | < 70% | – | – | – | – | –
5 | CC[C@H](C)[C@@H]1NC(=O)[C@H](Cc2cccs2)NC(=O)[C@@H](N)CSSC[C@@H](C(=O)N2CCC[C@H]2C(=O)N[C@@H](CCN)C(=O)NCC(N)=O)NC(=O)[C@H](CC(N)=O)NC(=O)[C@H](CCC(N)=O)NC1=O (H-C[2Thi]IQNCP[Dab]G-NH2; disulfide 1-6) | 29 nM | 0.54 nM | 53 | 150 nM | – | < 70% | 270 | 120 nM | 220 | – | – | – | – | – | – | – | –
6 | CC[C@H](C)[C@@H]1NC(=O)[C@H](Cc2ccccc2)NC(=O)[C@@H](N)CSSC[C@@H](C(=O)N2CCC[C@H]2C(=O)N[C@@H](CCCN)C(=O)NCC(N)=O)NC(=O)[C@H](CC(N)=O)NC(=O)[C@H](CCC(=O)NCC(C)C)NC1=O (H-CFIE(NHiBu)NCP[Orn]G-NH2; disulfide 1-6) | – | 21 nM | > 470 | 150 nM | < 70% | – | 7.1 | 3000 nM | 140 | > 10000 nM | > 10000 nM | – | – | – | – | – | –
7 | CC[C@H](C)[C@@H]1NC(=O)[C@H](Cc2ccccc2)NC(=O)[C@@H](N)CSSC[C@@H](C(=O)N2CCC[C@H]2C(=O)N[C@@H](CCCN)C(=O)NCC(N)=O)NC(=O)[C@H](CC(N)=O)NC(=O)[C@H](CC(=O)NC(CO)CO)NC1=O (H-CFID(NHCH(CH2OH)2)NCP[Orn]G-NH2; disulfide 1-6) | – | 16 nM | > 620 | 62 nM | – | – | 3.8 | – | > 620 | > 10000 nM | > 10000 nM | < 70% | > 10000 nM | > 10000 nM | < 70% | – | –
8 | CC[C@H](C)[C@@H]1NC(=O)[C@H](Cc2cnc[nH]2)NC(=O)[C@@H](N)CSSC[C@@H](C(=O)N2CCC[C@H]2C(=O)N[C@@H](CCN)C(=O)NCC(N)=O)NC(=O)[C@H](CC(N)=O)NC(=O)[C@H](CCC(N)=O)NC1=O (H-CHIQNCP[Dab]G-NH2; disulfide 1-6) | – | 510 nM | > 19 | – | – | – | > 19 | – | > 19 | > 10000 nM | > 10000 nM | – | > 10000 nM | > 10000 nM | < 70% | > 10000 nM | > 10000 nM
9 | CC[C@H](C)[C@@H]1NC(=O)[C@H](Cc2ccco2)NC(=O)[C@@H](N)CSSC[C@@H](C(=O)N2CCC[C@H]2C(=O)N[C@@H](CCN)C(=O)NCC(N)=O)NC(=O)[C@H](CC(N)=O)NC(=O)[C@H](CC(N)=O)NC1=O (H-C[Ala(2-furyl)]INNCP[Dab]G-NH2; disulfide 1-6) | 780 nM | 14 nM | 55 | 460 nM | – | < 70% | 32 | – | > 710 | – | – | – | > 10000 nM | > 10000 nM | – | – | –
10 | CC[C@H](C)[C@@H]1NC(=O)C2(CCC2)NC(=O)[C@@H](N)CSSC[C@@H](C(=O)N2CCC[C@H]2C(=O)N[C@@H](CCN)C(=O)NCC(N)=O)NC(=O)[C@H](CC(N)=O)NC(=O)[C@H](CCC(N)=O)NC1=O (H-C[Ac4c]IQNCP[Dab]G-NH2; disulfide 1-6) | 180 nM | 0.94 nM | 190 | 64 nM | – | < 70% | 68 | 380 nM | 400 | – | > 10000 nM | – | – | – | – | – | –
11 | CC[C@H](C)[C@@H]1NC(=O)[C@H](Cc2ccccc2)NC(=O)[C@@H](N)CSSC[C@@H](C(=O)N2CCC[C@H]2C(=O)N[C@@H](CCN)C(=O)NCC(N)=O)NC(=O)[C@H](CC(N)=O)NC(=O)[C@H](CCC(N)=O)NC1=O (H-CFIQNCP[Dab]G-NH2; disulfide 1-6) | 9.1 nM | – | 18 | 26 nM | – | < 70% | 52 | 73 nM | 140 | – | – | – | – | – | – | – | –

Reference: ChEMBL document CHEMBL1817572, “New, potent, selective, and short-acting peptidic V1a receptor agonists” (J Med Chem, 2011)
